Among the data in ChEMBL document CHEMBL1671632, “Genetic basis of multidrug resistance in Acinetobacter baumannii clinical isolates at a tertiary medical center in Pennsylvania” (2008) are MIC, Activity and Percent resistant isolates values, retold here.

Converted amounts (≈) assume the structure as drawn.

Assay [1] has as its system Acinetobacter baumannii. The experiment in a line: Antimicrobial activity against multidrug-resistant Acinetobacter baumannii by Etest method. Type of assay: functional.
Assay [2] has as its system Acinetobacter baumannii. Description: Antimicrobial activity against multidrug-resistant Acinetobacter baumannii expressing aph(3')-Vla gene by Etest method. It is filed as functional.
In assay [3] the test system is Acinetobacter baumannii. Description: Antimicrobial activity against multidrug-resistant Acinetobacter baumannii assessed as resistant isolates by disk diffusion method. Type of assay: functional. In short, it runs like this: (§1)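 Standard disk diffusion was done on Mueller-Hinton agar with ampicillin-sulbactam, ceftazidime, cefepime, meropenem, tobramycin, gentamicin, ciprofloxacin and tetracycline. Isolates were called susceptible or resistant using CLSI breakpoints.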

In assay [4] the test system is Acinetobacter baumannii. Description: Antimicrobial activity against multidrug-resistant Acinetobacter baumannii expressing armA gene by Etest method. Type of assay: functional.
For assay [5], the system named is Acinetobacter baumannii. Description: Antimicrobial activity against multidrug-resistant Acinetobacter baumannii expressing aac(6')-1b gene by Etest method. Type of assay: functional.
The subject of assay [6] is Acinetobacter baumannii. Description: Antimicrobial activity against multidrug-resistant Acinetobacter baumannii assessed as resistant isolates by disk diffusion method in presence of beta-lactamase inhibitor Sulbactam. It is filed as functional. The gist of the method: as §1
For orientation: A growth-free zone around the sample is the usual read-out of agar diffusion tests.

Assay [7] has as its system Acinetobacter baumannii. Description: Antimicrobial activity against Acinetobacter baumannii AB017 transformant harboring bla-OXA-23 gene by Etest method. It is filed as functional.
Assay [8] relates to Acinetobacter baumannii. The experiment in a line: Antimicrobial activity against Acinetobacter baumannii HE130 lacking bla-OXA-23 gene by Etest method.
The subject of assay [9] is Acinetobacter baumannii. Description: Antimicrobial activity against multidrug-resistant Acinetobacter baumannii expressing armA and bla oxa-23 gene assessed as resistant isolates by disk diffusion method. Type of assay: functional. In short, it runs like this:
as §1

The test system of assay [10] is Acinetobacter baumannii. The experiment in a line: Antimicrobial activity against Acinetobacter baumannii AB026 transformant harboring bla-OXA-23 gene by Etest method. Type of assay: functional.

Usually MIC stands for the smallest concentration in the dilution series that meets the test's criterion for growth inhibition. Higher therefore signals a need for much substance. On to `NCC[C@H](O)C(=O)N[C@@H]1C[C@H](N)[C@@H](O[C@H]2O[C@H](CN)[C@@H](O)[C@H](O)[C@H]2O)[C@H](O)[C@H]1O[C@H]1O[C@H](CO)[C@@H](O)[C@H](N)[C@H]1O` [AMIKACIN], for which the MIC is 128 µg/mL (≈ 219 µM) in assay [1], 12 µg/mL (≈ 20.5 µM) in assay [2], more than 256 µg/mL in assay [4] and 2 µg/mL (≈ 3.42 µM) in assay [5]. In addition, in [3], the Activity was 36.7%.

As for `CC1(C)S[C@@H]2[C@H](NC(=O)[C@H](N)c3ccccc3)C(=O)N2[C@H]1C(=O)O` [AMPICILLIN], the Activity in [6] came to 40.8%.

Turning to `CO/N=C(\C(=O)N[C@@H]1C(=O)N2C(C(=O)[O-])=C(C[N+]3(C)CCCC3)CS[C@H]12)c1csc(N)n1` [CEFEPIME], in [3], the Activity is given as 79.6%.

`CC(C)(O/N=C(\C(=O)N[C@@H]1C(=O)N2C(C(=O)[O-])=C(C[n+]3ccccc3)CS[C@H]12)c1csc(N)n1)C(=O)O` [CEFTAZIDIME]: the Activity in [3] was found to be 87.8%.

Turning to `O=C(O)c1cn(C2CC2)c2cc(N3CCNCC3)c(F)cc2c1=O` [CIPROFLOXACIN], in assay [3], the Activity is 95.9%.

Consider `C[C@@H](O)[C@H]1C(=O)N2C(C(=O)O)=C(SCCNC=N)C[C@H]12` [IMIPENEM ANHYDROUS], for which the results for the MIC in [7] and in assay [8] were 4 µg/mL (≈ 13.4 µM) and 0.5 µg/mL (≈ 1.67 µM), respectively. Moreover, the Activity in assay [9] is reported as 18.4%.

For `C[C@@H](O)[C@H]1C(=O)N2C(C(=O)O)=C(S[C@@H]3CN[C@H](C(=O)N(C)C)C3)[C@H](C)[C@H]12` [MEROPENEM], the values for the MIC in assay [10] and in assay [8] were 6 µg/mL (≈ 15.6 µM) and 0.125 µg/mL (≈ 0.326 µM), respectively. The Activity in assay [3] is given as 22.4%.

For the compound `CN(C)[C@@H]1C(O)=C(C(N)=O)C(=O)[C@@]2(O)C(O)=C3C(=O)c4c(O)cccc4[C@@](C)(O)[C@H]3C[C@@H]12` [TETRACYCLINE], the Activity in assay [3] was determined as 79.6%.

For the compound `NC[C@H]1O[C@H](O[C@H]2[C@H](O)[C@@H](O[C@H]3O[C@H](CO)[C@@H](O)[C@H](N)[C@H]3O)[C@H](N)C[C@@H]2N)[C@H](N)C[C@@H]1O` [TOBRAMYCIN], the Activity in [3] is given as 61.2%.

Regarding GENTAMICIN, the Percent resistant isolates in assay [3] was found to be 77.6%.
